According to ChEMBL document CHEMBL3352197, “Design, synthesis, in silico and in vitro studies of novel 4-methylthiazole-5-carboxylic acid derivatives as potent anti-cancer agents” (Bioorg Med Chem Lett, 2014):

How the values were obtained:
MDA-MB-231 [1] = test: Cytotoxicity against human MDA-MB-231 cells assessed as cell viability at 100 ug/ml after 24 to 48 hrs by trypan blue exclusion assay (reference value: 86.21 +/- 1.80%); type: functional; conditions: read-out: Activity
Procedure, shortened: (§1)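 MDA-MB-231 cells (DMEM, 10% FBS, 2 mM glutamine, 37 °C, 5% CO2) seeded at 2 x 10^5/well and grown 24 h. Compound in fresh medium with 0.1% DMSO (solvent control) for 24–48 h at 37 °C. Floating plus trypsinized adherent cells mixed 1:1 with 0.4% trypan blue and counted by haemocytometer. % viable = (total − dead)/total × 100. Mean SE, n = 3.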

MDA-MB-231 [2] = test: Cytotoxicity against human MDA-MB-231 cells assessed as cell viability at 10 ug/ml after 24 to 48 hrs by trypan blue exclusion assay (reference value: 87.54 +/- 2.11%); type: functional; conditions: read-out: Activity; procedure, shortened: as §1
[3] = Lipophilicity, log P of the compound; type: physicochemical; conditions: octanol/water
MDA-MB-231 [4] = test: Cytotoxicity against human MDA-MB-231 cells assessed as optical density after 24 hrs by MTT assay (Rvb =2.43 +/- 0.05 nm); type: functional
Procedure, shortened: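 Exponentially growing MDA-MB-231 cells were resuspended in medium with 10% FBS, washed with PBS, and treated in fresh medium for 24 h. MTT (5 mg/mL stock in PBS) was then added for 4 h at 37 °C. Formazan was dissolved in DMSO and optical density read at 570 nm.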

| SMILES | logP [3] | viability at 100 µg/mL (MDA-MB-231 [1]) [%] | viability at 10 µg/mL (MDA-MB-231 [2]) [%] | OD (MDA-MB-231 [4]) |
| --- | --- | --- | --- | --- |
| Cc1nc(-c2ccc(OCC(C)C)c(C#N)c2)sc1C(=O)NCc1cccc(F)c1 | 2.86 | 54.3 | 64.3 | 1.44 |
| Cc1nc(-c2ccc(OCC(C)C)c(C#N)c2)sc1C(=O)OCC(C)C | 0 | 36.2 | 44.2 | 1.16 |
| Cc1nc(-c2ccc(OCC(C)C)c(C#N)c2)sc1C(=O)n1cc(F)c(N)nc1=O | 0.94 | 66.4 | 74.6 | 2.11 |
| Cc1nc(-c2ccc(OCC(C)C)c(C#N)c2)sc1C(=O)O [FEBUXOSTAT] | 1.35 | 27.7 | 38.3 | 0.56 |
| Cc1ccc(-c2cc(C(F)(F)F)nn2-c2ccc(S(N)(=O)=O)cc2)cc1 [CELECOXIB] | – | 11.4 | 17.3 | 0.27 |
| Cc1nc(-c2ccc(OCC(C)C)cc2)sc1C(=O)O | 3.08 | 59.3 | 71.2 | 1.73 |
| Cc1nc(-c2ccc(OCC(C)C)c(C#N)c2)sc1C(=O)N1CCC(c2noc3cc(F)ccc23)CC1 | 2.7 | 56.3 | 64.6 | 1.65 |

Continued, in another order:

| logP [3] | SMILES | viability at 100 µg/mL (MDA-MB-231 [1]) [%] | viability at 10 µg/mL (MDA-MB-231 [2]) [%] | OD (MDA-MB-231 [4]) |
| --- | --- | --- | --- | --- |
| 1.59 | Cc1nc(-c2ccc(OCC(C)C)c(C#N)c2)sc1C(=O)n1ccc(N)nc1=O | 29.2 | 40.9 | 0.79 |
| 4.57 | Cc1nc(-c2ccc(OCC(C)C)c(C#N)c2)sc1C(=O)Nc1ccccc1 | 50.7 | 62.7 | 1.31 |
| 1.63 | COC(=O)c1sc(-c2ccc(OCC(C)C)c(C#N)c2)nc1C | 67.6 | 76.7 | 2.27 |
| 2.2 | Cc1nc(-c2ccc(OCC(C)C)c(C#N)c2)sc1C(=O)NCc1ccccc1 | 63.5 | 73.6 | 1.89 |
| 2.9 | Cc1nc(-c2ccc(OCC(C)C)c(C#N)c2)sc1C(=O)NCc1ccccc1F | 43.2 | 58.3 | 1.27 |
| 2.86 | Cc1nc(-c2ccc(OCC(C)C)c(C#N)c2)sc1C(=O)NCc1ccc(F)cc1 | 13.1 | 21.8 | 0.33 |
